Experimental data from ChEMBL document CHEMBL1140809, “Design, synthesis, and biological evaluation of human sialidase inhibitors. Part 1: selective inhibitors of lysosomal sialidase (NEU1)” (Bioorg Med Chem Lett, 2008).

Tests used:
Type in all cases: cell-based
[1] = biological target: Sialidase-1 (Homo sapiens, UniProt Q99519); test: Inhibition of human NEU1 expressed in HEK293 cells
How it was run: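 Homogenates of HEK-293 cells transiently co-transfected with full-length human NEU1 cDNA plus protective protein cDNA. Substrate: 4MU-NeuAc. One unit (nmol/h) of enzyme incubated 30–60 min. Each compound tested at four concentrations (0.05, 0.1, 0.5, 1). IC50 derived by non-linear regression of concentration–inhibition curves.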

[2] = biological target: T1, Sialidase-3 (Homo sapiens, UniProt Q9UQ49); test: Inhibition of human NEU3 expressed in HEK293 cells
T1 sequence (Q9UQ49 whole entry): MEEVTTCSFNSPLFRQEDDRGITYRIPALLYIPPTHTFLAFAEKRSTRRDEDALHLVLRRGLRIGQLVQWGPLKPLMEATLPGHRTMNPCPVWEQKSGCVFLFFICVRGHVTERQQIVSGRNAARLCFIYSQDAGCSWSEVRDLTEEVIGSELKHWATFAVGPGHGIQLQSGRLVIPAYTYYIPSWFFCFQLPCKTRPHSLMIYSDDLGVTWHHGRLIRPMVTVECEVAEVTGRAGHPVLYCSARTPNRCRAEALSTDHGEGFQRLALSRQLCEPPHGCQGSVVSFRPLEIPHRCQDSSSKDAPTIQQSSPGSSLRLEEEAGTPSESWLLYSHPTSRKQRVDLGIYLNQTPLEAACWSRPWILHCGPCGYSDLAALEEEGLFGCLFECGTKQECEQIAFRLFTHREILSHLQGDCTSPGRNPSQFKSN
How it was run: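 Enzyme source: homogenates of HEK-293 cells transiently transfected with full-length human NEU3 cDNA. Substrate: mixed gangliosides. One unit (nmol/h) of enzyme incubated 30–60 min. Four test concentrations (0.05, 0.1, 0.5, 1). IC50 derived by non-linear regression of concentration–inhibition curves.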

[3] = biological target: T2, Sialidase-4 (Homo sapiens, UniProt Q8WWR8); test: Inhibition of human NEU4 expressed in HEK293 cells
T2 sequence (Q8WWR8 whole entry): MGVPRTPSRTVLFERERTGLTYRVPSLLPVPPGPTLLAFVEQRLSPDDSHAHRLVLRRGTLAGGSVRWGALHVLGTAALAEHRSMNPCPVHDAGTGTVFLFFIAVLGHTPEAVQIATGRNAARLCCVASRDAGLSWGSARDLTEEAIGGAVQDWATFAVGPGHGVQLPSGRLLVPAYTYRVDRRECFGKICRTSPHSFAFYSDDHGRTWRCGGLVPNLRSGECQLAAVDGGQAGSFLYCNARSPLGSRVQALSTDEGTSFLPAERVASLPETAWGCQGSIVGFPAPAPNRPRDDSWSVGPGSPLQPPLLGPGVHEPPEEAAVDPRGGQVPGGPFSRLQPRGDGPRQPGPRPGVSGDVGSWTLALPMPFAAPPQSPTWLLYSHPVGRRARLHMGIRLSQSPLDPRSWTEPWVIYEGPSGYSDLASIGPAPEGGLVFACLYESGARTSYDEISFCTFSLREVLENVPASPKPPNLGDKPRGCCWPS
How it was run: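 Human NEU4 (full-length cDNA) transiently expressed in HEK-293 cells, with cell homogenates as the enzyme source. Substrate: 4MU-NeuAc. One unit (nmol/h) of enzyme incubated 30–60 min. Four concentrations tested (0.05, 0.1, 0.5, 1). IC50 derived by non-linear regression of concentration–inhibition curves.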

Row | Structure (SMILES) | IC50 [1] | IC50 [2] | IC50 [3]
1 | CC(=O)N[C@H]1[C@H]([C@@H](O)[C@@H](O)CNC(=O)C2CCCC2)OC(C(=O)O)=C[C@@H]1O | 135 µM | > 1 mM | > 1000 µM
2 | CC(=O)N[C@H]1[C@H]([C@@H](O)[C@@H](O)CNC(=O)C(C)(C)C)OC(C(=O)O)=C[C@@H]1O | > 1000 µM | > 1 mM | > 1000 µM
3 | CC(=O)N[C@H]1[C@H]([C@@H](O)[C@@H](O)CNC(=O)CC(C)C)OC(C(=O)O)=C[C@@H]1O | 565 µM | > 1 mM | > 1000 µM
4 | CC(=O)N[C@H]1[C@H]([C@@H](O)[C@@H](O)CNC(=O)C2CC2)OC(C(=O)O)=C[C@@H]1O | 680 µM | > 1 mM | 825 µM
5 | CC(=O)N[C@H]1[C@H]([C@@H](O)[C@@H](O)CNC(=O)C(C)C)OC(C(=O)O)=C[C@@H]1O |  | > 1 mM | > 1000 µM
6 | CCCCC(=O)NC[C@H](O)[C@H](O)[C@@H]1OC(C(=O)O)=C[C@H](O)[C@H]1NC(C)=O |  |  | > 1000 µM
7 | CCC(C)CC(=O)NC[C@H](O)[C@H](O)[C@@H]1OC(C(=O)O)=C[C@H](O)[C@H]1NC(C)=O (stereo partly specified) | > 1000 µM | > 1 mM | > 1000 µM
8 | CC(=O)N[C@H]1[C@H]([C@@H](O)[C@@H](O)CNC(=O)c2ccccc2)OC(C(=O)O)=C[C@@H]1O | 13 µM | 0.32 mM | 810 µM
9 | CC(=O)NC[C@H](O)[C@H](O)[C@@H]1OC(C(=O)O)=C[C@H](O)[C@H]1NC(C)=O | 58 µM | > 1 mM | 580 µM
10 | CCCC(=O)NC[C@H](O)[C@H](O)[C@@H]1OC(C(=O)O)=C[C@H](O)[C@H]1NC(C)=O | 32 µM | > 1 mM | 
